Reference: ChEMBL document CHEMBL1765024, “Fluorescent cyclin-dependent kinase inhibitors block the proliferation of human breast cancer cells” (Bioorg Med Chem, 2011)
The source made the active and inactive calls. The rule behind the calls is not given here.

Columns and labels:
Homo sapiens = species: Homo sapiens; assay: Binding affinity to human breast cancer tissue at 10 uM after 1 hr by two-photon confocal microscopic analysis; assay type: functional
Outline: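 Breast cancer tissue sections were dewaxed and rehydrated, then given epitope retrieval for 20 min at 100 °C. They were blocked with goat serum, exposed to 10 µM compound or dansyl ethylenediamine control for 1 h at room temperature, washed and mounted. Dansyl fluorescence was imaged.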

MDA-MB-231 [1] = assay: Induction of apoptosis in human MDA-MB-231 cells assessed as decrease in caspase 3 protein level at 10 uM after 48 hrs by Western blotting; assay type: functional, cell-based
MCF7 [2] = assay: Drug uptake in human MCF7 cell cytoplasm at 10 uM after 3 to 24 hrs using propidium iodide staining by two-photon confocal microscopy; assay type: ADME, cell-based; conditions: mcf7, 10 µM
[3] = target: Cyclin-dependent kinase 1/cyclin B1 (Homo sapiens) (UniProt P06493+P14635); conditions: at 0.1 µM
Cyclin-dependent kinase 1/cyclin B1 (Homo sapiens), sequence (P06493 whole entry, looked up): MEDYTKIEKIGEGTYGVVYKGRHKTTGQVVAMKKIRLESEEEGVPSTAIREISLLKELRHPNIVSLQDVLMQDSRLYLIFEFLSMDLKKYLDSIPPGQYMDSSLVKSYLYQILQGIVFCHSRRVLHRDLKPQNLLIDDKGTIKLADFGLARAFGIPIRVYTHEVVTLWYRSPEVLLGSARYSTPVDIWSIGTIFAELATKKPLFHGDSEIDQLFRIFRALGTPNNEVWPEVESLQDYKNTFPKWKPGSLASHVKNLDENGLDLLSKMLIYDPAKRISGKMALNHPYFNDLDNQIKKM
Cyclin-dependent kinase 1/cyclin B1 (Homo sapiens), sequence (P14635 whole entry, looked up): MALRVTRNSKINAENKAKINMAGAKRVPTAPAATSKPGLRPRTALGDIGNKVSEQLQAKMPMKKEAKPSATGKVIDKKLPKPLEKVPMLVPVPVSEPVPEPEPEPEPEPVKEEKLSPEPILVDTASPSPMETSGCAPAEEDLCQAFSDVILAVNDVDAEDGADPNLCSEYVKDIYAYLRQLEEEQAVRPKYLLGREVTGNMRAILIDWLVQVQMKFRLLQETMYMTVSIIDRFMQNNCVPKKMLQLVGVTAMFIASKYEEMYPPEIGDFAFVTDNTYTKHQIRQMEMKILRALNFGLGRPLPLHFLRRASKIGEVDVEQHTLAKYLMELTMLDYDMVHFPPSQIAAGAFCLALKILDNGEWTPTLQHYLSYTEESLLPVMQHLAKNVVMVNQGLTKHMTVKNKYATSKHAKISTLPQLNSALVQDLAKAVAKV

MCF7 [4] = assay: Cell cycle arrest in human MCF7 cells assessed as accumulation at G2/M phase at 5 to 10 uM after 24 hrs using propidium iodide staining by flow cytometry; assay type: functional, cell-based
Outline: (§1)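 Asynchronous cells were treated with 5 or 10 µM compound or DMSO for 24 h (also 16 and 40 h). They were trypsinized, washed in PBS and fixed/permeabilized in 70% ethanol. Staining was with RNase and propidium iodide for 30 min in the dark at room temperature, followed by flow cytometry. Phase percentages are given minus DMSO control; mean of triplicates.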

[5] = target: Cyclin-dependent kinase 5/CDK5 activator 1 (Homo sapiens) (UniProt Q00535+Q15078); conditions: at 0.1 µM
Cyclin-dependent kinase 5/CDK5 activator 1 (Homo sapiens), sequence (Q00535 whole entry): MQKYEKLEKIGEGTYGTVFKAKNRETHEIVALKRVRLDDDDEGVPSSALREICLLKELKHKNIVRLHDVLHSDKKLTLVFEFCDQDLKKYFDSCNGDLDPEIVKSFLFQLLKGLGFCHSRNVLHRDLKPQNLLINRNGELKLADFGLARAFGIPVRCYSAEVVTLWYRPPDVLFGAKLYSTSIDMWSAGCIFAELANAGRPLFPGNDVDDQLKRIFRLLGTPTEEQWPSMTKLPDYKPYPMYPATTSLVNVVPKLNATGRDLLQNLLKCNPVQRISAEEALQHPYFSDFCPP
Cyclin-dependent kinase 5/CDK5 activator 1 (Homo sapiens), sequence (Q15078 99-307 partner limits assumed): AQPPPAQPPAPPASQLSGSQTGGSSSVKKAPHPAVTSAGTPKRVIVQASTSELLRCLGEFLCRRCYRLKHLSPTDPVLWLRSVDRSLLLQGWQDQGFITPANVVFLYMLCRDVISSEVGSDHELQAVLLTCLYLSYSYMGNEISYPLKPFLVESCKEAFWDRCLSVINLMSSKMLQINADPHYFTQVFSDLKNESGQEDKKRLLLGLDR

MDA-MB-231 [6] = assay: Antiproliferative activity against estrogen receptor-deficient human MDA-MB-231 cells after 48 hrs by WST-1 assay; assay type: functional, cell-based; conditions: MDA-MB-231, 48 h
Outline: (§2)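 Cells seeded at 3000/well in DMEM with 10% FBS and left 24 h. Compounds in DMSO were serially diluted in medium (1–100 µM) and added in triplicate. WST-1 was read 48 h after addition: 2–3 h incubation, absorbance at 450 nm with 630 nm reference. IC50 interpolated from log concentration versus fraction surviving; mean (SEM) of triplicate experiments.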

MDA-MB-231 [7] = assay: Induction of apoptosis in human MDA-MB-231 cells assessed as increase in Bax protein level at 10 uM after 48 hrs by Western blotting; assay type: functional, cell-based
Outline: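 MDA-MB-231 cells were treated with vehicle or 10 µM compound for 48 h (and 72 h). Lysates were cleared and protein measured by BCA. Equal protein was run on 10% SDS–PAGE and transferred to PVDF, blocked in 5% milk overnight, and probed 2 h with anti-Bcl-2, Bax or PARP. HRP secondary was applied for 1 h, with ECL detection.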

[8] = Antiproliferative activity against human CL 10.3 cells expressing p-glycoprotein after 72 hrs by WST-1 assay; assay type: functional, cell-based
Outline: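 MCF-7 and its P-glycoprotein-overexpressing MDR subline CL 10.3 were grown in DMEM with 10% heat-inactivated FBS. Compounds in DMSO were serially diluted in medium and given to cells for 72 h. Read-out was WST-1 reduction (450 nm, 630 nm reference). IC50 interpolated from log concentration versus fraction surviving; mean (SEM) of triplicates. Ratio is CL 10.3 IC50 over MCF-7 IC50.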

MDA-MB-231 [9] = assay: Induction of apoptosis in human MDA-MB-231 cells assessed as reduction of cdc2 phosphorylation at T161 catalytic site at 10 uM by Western blot analysis; assay type: functional, cell-based; conditions: TDE = time-dependent effect
Outline: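 MDA-MB-231 cells were treated with 10 µM compound for 1, 3, 6, 12 and 24 h and lysed. Equal protein was resolved by 10% SDS–PAGE and immunoblotted for phospho-cdc2 (T161, Y15), cdc2 and cyclin B, with actin as loading standard and ECL detection.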

MCF7 [10] = assay: Antiproliferative activity against human MCF7 cells expressing estrogen receptor after 48 hrs by WST-1 assay; assay type: functional, cell-based; conditions: MCF7, 48 h; outline: as §2
MDA-MB-231 [11] = assay: Cell cycle arrest in human MDA-MB-231 cells assessed as accumulation at G2/M phase at 5 to 10 uM after 24 hrs using propidium iodide staining by flow cytometry; assay type: functional, cell-based; outline: as §1
MCF7 [12] = assay: Induction of apoptosis in human MCF7 cells assessed as early apoptotic cells at 10 uM after 24 hrs using annexinV-propidium iodide staining by flow cytometry (reference value: 4.24%); assay type: functional

## CC(C)[C@H](CO)Nc1nc(Nc2ccc(C(=O)NCCNS(=O)(=O)c3cccc4c(N(C)C)cccc34)c(Cl)c2)c2ncn(C(C)C)c2n1
Homo sapiens
  Activity: Active
MDA-MB-231 [1]
  Activity: Active
MCF7 [2]
  Activity: Active
[3]
  inhibition: 35%
MCF7 [4]
  Activity: Active
[5]
  inhibition: 75%
MDA-MB-231 [6]
  IC50: 4.06 µM
MDA-MB-231 [7]
  Activity: Active
[8]
  IC50: 44.1 µM
MDA-MB-231 [9]
  inhibition: tde
MCF7 [10]
  IC50: 10 µM
MDA-MB-231 [11]
  Activity: Active
MCF7 [12]
  Activity: 10.53%
